Assay results published in article PMC3924180 (Analytical chemistry, 2013).

What was measured:
[1] = tested on: protein tyrosine phosphatase (PTP); assay: Single cell phosphatase activity assay; format: cell-based, human; details: BEAS-2B cells pretreated with the inhibitor; abstract
Outline: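 BEAS-2B cells grown in KGM on glass-coverslip chambers, kept at 37 °C under warm ECB (HEPES buffer, pH 7.4). Microinjected with fluorescent phosphopeptide substrate pTS13 and laser-lysed after 60 s. Contents were electrokinetically loaded and separated by CE-LIF in borate/SDS/NaCl, pH 7.4. Dephosphorylation was taken as the […] peak area over the combined pTS13 + TS13 areas. Treated and untreated cells were compared by bootstrapping (10,000 samples).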

[2] = tested on: protein tyrosine phosphatase (PTP); assay: Single cell phosphatase activity assay; format: cell-based, human; details: primary hAECs pre-incubated with the inhibitor; abstract

| Molecule | inhibition relative to PTP activity in untreated controls [1] [%] | median PTP inhibition [2] [%] |
| --- | --- | --- |
| O=C1C=Cc2ccccc2C1=O [1,2-naphthoquinone] | 100 | 87 |
| [Zn+2] [Zn^2+] | 69 | 88 |
| pervanadate | 76 | 91 |
